{"source": "ChEMBL document CHEMBL1152541", "about": "“Staurosporine tethered peptide ligands that target cAMP-dependent protein kinase (PKA): optimization and selectivity profiling” (Bioorg Med Chem, 2009)", "key": {"[1]": {"biological_target": "Phosphatidylinositol 4,5-bisphosphate 3-kinase catalytic subunit gamma isoform (Homo sapiens) (UniProt P48736)", "sequence (P48736 whole entry, looked up, canonical isoform)": "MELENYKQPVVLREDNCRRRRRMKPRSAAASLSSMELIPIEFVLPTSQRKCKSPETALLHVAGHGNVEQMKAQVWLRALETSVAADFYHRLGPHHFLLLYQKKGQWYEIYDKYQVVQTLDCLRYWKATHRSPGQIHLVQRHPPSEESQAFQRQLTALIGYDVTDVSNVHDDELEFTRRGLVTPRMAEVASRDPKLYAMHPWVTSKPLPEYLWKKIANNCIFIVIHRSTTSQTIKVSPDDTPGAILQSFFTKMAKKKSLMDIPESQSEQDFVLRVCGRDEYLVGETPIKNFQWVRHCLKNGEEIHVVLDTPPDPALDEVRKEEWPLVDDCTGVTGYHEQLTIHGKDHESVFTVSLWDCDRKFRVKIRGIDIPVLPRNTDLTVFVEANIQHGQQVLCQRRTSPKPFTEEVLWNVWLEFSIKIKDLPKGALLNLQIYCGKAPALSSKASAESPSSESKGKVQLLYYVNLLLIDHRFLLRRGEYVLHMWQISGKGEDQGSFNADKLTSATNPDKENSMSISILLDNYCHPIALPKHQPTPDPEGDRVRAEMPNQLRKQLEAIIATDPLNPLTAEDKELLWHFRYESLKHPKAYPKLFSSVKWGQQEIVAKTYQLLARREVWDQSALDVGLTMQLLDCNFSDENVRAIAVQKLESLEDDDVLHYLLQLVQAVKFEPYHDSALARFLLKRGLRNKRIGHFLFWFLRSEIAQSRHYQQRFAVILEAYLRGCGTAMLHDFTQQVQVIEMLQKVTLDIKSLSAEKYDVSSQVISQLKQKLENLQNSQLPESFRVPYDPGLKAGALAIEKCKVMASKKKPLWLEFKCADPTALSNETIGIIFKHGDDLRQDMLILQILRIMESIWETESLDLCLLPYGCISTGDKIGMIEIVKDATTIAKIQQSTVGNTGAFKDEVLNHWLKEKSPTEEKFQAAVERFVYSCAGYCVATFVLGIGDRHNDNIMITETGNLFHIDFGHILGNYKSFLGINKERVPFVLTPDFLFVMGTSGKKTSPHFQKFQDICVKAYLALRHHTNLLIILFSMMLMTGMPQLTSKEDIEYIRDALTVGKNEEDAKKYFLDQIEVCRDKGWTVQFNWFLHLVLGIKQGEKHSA", "assay": "Ratio of staurosporine to compound binding affinity to PI3Kgamma in presence of DTT"}, "[2]": {"biological_target": "Mitogen-activated protein kinase kinase kinase 4 (Homo sapiens) (UniProt Q9Y6R4)", "sequence (Q9Y6R4 whole entry)": "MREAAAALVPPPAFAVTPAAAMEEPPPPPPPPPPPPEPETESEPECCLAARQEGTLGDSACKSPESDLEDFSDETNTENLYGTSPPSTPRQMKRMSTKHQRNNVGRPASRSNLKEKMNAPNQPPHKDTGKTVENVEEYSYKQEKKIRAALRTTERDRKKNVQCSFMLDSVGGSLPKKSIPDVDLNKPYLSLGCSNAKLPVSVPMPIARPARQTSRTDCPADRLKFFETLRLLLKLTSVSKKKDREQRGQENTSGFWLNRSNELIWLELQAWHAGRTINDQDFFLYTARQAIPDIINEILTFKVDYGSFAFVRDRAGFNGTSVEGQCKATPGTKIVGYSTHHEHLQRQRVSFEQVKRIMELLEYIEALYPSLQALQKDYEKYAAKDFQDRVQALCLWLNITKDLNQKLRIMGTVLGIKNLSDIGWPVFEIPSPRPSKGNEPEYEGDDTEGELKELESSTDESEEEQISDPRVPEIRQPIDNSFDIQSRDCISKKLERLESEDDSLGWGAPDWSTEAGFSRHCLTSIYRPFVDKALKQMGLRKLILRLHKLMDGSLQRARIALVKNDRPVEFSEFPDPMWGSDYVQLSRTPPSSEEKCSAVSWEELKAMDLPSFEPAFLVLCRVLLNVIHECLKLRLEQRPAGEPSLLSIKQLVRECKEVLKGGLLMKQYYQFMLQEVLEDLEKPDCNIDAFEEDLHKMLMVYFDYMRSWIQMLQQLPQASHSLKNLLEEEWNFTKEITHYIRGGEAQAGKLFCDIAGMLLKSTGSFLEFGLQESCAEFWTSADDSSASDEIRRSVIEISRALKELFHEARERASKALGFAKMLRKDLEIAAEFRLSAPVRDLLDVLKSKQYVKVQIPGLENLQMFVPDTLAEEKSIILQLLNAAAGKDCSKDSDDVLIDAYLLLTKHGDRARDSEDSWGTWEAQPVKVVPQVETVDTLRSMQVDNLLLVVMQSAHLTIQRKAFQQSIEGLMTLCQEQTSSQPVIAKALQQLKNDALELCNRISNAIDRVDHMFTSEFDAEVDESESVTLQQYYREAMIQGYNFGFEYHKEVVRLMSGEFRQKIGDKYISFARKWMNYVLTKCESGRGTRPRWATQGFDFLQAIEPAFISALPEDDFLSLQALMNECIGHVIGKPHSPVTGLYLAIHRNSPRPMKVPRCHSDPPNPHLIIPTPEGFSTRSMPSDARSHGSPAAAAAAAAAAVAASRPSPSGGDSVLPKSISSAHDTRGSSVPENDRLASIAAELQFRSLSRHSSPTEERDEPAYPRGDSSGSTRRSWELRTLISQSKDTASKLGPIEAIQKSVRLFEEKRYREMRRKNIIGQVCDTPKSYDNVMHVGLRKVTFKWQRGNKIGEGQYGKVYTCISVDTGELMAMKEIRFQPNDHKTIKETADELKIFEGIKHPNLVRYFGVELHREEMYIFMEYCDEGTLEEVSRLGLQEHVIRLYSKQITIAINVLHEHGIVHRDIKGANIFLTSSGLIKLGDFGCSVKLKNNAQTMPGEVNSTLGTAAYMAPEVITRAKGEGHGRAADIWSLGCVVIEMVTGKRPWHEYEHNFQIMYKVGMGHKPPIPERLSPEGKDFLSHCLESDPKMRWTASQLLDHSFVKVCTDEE", "assay": "Binding affinity to human MAP3K4 at 500 nM by cell-based competition binding assay relative to control in presence of DTT", "procedure,_shortened": "(§1)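 Competition binding screen (Ambit) across a panel of 90 kinases, scoring test ligand displacement of each kinase's binding relative to control. The screen ran under reducing conditions with 7.5 mM DTT.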"}, "[3]": {"biological_target": "Cyclin-dependent kinase 16 (Homo sapiens) (UniProt Q00536)", "sequence (Q00536 whole entry)": "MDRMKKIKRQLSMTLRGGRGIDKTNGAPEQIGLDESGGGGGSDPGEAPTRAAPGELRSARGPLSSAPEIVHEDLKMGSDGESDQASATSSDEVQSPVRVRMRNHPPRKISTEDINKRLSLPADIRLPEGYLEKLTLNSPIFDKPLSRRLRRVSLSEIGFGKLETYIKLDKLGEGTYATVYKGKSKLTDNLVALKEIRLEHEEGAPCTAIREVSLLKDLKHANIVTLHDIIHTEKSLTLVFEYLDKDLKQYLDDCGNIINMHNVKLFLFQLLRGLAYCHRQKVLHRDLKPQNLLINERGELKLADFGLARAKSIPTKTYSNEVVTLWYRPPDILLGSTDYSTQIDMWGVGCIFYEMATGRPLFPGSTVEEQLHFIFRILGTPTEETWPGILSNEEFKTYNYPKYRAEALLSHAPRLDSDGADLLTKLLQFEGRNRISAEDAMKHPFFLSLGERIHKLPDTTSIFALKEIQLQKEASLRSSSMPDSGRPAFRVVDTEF", "assay": "Binding affinity to human PCTK1 at 500 nM by cell-based competition binding assay relative to control in presence of DTT"}, "[4]": {"biological_target": "Mitogen-activated protein kinase kinase kinase 4 (Homo sapiens) (UniProt Q9Y6R4)", "assay": "Binding affinity to human MAP3K4 at 200 nM by cell-based competition binding assay relative to control in presence of DTT", "procedure,_shortened": "as §1"}, "[5]": {"biological_target": "Tyrosine-protein kinase ABL1 (Homo sapiens) (UniProt P00519)", "sequence (P00519 whole entry)": "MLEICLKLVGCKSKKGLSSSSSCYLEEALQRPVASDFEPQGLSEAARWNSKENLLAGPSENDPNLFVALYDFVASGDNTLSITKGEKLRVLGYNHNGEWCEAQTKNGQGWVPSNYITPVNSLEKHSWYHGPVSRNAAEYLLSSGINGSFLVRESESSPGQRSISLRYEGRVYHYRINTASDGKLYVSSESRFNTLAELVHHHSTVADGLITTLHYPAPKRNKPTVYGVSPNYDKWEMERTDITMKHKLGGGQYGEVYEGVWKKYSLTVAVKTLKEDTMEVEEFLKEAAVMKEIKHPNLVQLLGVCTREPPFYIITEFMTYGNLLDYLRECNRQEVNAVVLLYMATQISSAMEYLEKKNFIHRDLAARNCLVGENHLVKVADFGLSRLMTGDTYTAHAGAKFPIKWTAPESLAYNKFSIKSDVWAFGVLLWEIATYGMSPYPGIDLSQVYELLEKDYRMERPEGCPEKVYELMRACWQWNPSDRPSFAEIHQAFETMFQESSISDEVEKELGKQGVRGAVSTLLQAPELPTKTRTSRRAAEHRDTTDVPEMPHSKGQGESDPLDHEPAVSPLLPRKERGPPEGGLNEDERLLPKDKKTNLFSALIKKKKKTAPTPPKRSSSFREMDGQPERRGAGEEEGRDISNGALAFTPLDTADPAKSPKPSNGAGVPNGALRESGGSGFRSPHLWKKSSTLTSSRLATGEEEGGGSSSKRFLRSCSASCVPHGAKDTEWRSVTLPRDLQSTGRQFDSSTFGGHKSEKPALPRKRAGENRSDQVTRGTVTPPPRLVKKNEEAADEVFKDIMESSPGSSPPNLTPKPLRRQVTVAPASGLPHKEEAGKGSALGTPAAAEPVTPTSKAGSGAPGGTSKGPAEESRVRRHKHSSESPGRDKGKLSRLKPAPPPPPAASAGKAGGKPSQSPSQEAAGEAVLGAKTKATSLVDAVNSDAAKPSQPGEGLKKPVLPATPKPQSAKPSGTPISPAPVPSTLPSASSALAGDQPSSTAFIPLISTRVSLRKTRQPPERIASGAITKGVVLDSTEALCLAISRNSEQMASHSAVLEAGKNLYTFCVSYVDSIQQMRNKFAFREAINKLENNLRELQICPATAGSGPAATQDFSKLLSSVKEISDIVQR", "assay": "Binding affinity to human ABL1 at 200 nM by cell-based competition binding assay relative to control in presence of DTT", "procedure,_shortened": "(§2)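 Kinase binding profiling ran on a commercial (Ambit) competitive binding screen against a panel of 90 kinases. The screen used reducing conditions with 7.5 mM DTT. To withstand the DTT, the bivalent ligand was tested as its amide isostere, with the disulfide replaced. A staurosporine derivative carrying a 3 β-alanine linker was run as the reference compound.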"}, "[6]": {"biological_target": "T1, Serine/threonine-protein kinase Chk1 (Homo sapiens) (UniProt O14757)", "T1 sequence (whole entry)": "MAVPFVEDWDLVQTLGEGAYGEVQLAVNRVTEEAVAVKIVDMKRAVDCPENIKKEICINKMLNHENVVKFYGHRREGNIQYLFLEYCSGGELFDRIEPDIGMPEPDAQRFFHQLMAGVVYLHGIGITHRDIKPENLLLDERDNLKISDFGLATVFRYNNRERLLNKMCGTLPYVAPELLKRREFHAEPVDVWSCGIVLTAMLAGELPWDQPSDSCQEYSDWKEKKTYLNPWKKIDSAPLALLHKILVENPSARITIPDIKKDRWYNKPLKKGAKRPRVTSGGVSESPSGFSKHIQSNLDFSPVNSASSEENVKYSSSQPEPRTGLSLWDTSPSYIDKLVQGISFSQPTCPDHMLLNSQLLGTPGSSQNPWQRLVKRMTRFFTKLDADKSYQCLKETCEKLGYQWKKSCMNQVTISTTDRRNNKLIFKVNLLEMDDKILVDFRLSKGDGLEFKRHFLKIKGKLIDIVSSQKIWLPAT", "assay": "Binding affinity to human CHEK1 at 200 nM by cell-based competition binding assay relative to control in presence of DTT", "procedure,_shortened": "(§3)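 Commercial (Ambit) competitive kinase-binding panel of 90 kinases measured the binding profile. Run under reducing conditions of 7.5 mM DTT. Binding is expressed relative to control.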"}, "[7]": {"biological_target": "T2, TGF-beta receptor type-1 (Homo sapiens) (UniProt P36897)", "T2 sequence (whole entry)": "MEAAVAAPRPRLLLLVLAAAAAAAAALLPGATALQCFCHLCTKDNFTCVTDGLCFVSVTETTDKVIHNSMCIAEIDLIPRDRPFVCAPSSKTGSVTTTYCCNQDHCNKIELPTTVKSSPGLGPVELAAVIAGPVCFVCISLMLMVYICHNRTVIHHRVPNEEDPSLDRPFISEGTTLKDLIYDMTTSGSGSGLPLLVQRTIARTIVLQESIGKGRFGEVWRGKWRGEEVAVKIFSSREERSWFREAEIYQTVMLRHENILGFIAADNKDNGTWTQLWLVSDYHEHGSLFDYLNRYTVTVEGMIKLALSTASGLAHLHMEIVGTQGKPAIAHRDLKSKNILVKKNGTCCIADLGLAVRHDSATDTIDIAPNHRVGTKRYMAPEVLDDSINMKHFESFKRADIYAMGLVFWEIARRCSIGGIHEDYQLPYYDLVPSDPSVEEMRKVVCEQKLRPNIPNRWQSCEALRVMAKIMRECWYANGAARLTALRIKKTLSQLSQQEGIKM", "assay": "Binding affinity to human TGFBR1 at 200 nM by cell-based competition binding assay relative to control in presence of DTT"}, "[8]": {"biological_target": "T3, Bone morphogenetic protein receptor type-2 (Homo sapiens) (UniProt Q13873)", "T3 sequence (whole entry)": "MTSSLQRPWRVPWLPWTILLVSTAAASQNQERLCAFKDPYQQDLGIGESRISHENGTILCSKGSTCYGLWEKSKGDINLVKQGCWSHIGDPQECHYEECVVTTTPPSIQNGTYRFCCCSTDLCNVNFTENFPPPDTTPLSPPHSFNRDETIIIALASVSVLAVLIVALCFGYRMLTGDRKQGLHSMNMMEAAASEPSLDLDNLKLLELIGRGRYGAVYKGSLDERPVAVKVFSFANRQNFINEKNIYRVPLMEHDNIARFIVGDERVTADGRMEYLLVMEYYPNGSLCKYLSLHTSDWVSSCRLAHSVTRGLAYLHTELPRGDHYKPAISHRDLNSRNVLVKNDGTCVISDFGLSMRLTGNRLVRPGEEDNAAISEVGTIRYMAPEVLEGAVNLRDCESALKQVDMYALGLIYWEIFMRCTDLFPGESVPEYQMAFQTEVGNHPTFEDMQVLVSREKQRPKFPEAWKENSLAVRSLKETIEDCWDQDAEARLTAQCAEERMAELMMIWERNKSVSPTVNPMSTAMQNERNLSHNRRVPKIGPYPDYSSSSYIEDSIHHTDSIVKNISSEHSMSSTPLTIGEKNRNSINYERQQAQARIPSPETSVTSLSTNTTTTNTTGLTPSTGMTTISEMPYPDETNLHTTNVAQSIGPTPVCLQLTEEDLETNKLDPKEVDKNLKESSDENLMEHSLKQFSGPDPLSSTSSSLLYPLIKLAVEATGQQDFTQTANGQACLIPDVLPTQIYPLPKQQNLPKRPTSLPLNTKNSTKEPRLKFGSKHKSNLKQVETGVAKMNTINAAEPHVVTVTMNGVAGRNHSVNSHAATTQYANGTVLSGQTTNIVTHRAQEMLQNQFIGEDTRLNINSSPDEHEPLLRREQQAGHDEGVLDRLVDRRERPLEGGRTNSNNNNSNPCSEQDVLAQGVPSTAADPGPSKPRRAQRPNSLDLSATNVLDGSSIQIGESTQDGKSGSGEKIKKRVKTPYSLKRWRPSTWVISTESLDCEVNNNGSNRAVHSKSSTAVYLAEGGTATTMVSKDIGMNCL", "assay": "Binding affinity to human BMPR2 at 50 nM by cell-based competition binding assay relative to control in presence of DTT", "procedure,_shortened": "as §2"}, "[9]": {"biological_target": "Mitogen-activated protein kinase 3 (Homo sapiens) (UniProt P27361)", "sequence (P27361 whole entry)": "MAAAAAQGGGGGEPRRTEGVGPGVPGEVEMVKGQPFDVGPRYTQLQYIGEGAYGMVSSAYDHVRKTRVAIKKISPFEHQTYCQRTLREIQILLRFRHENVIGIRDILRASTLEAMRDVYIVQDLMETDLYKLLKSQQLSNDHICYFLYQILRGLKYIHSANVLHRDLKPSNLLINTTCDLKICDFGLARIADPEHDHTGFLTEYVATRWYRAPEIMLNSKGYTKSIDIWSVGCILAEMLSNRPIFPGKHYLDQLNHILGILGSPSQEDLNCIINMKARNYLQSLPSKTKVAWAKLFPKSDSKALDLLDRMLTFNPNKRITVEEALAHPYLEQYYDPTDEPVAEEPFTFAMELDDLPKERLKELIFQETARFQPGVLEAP", "assay": "Binding affinity to human ERK1 at 50 nM by cell-based competition binding assay relative to control in presence of DTT", "procedure,_shortened": "as §3"}, "[10]": {"biological_target": "Fibroblast growth factor receptor 2 (Homo sapiens) (UniProt P21802)", "assay": "Binding affinity to human FGFR2 at 50 nM by cell-based competition binding assay relative to control in presence of DTT", "procedure,_shortened": "as §3"}}, "note": "*1 amine or outer side, *2 acyl side, *3 side chain or, on linkers, in order; H or OH if unused. Where a SMILES comes first, the peptide text is derived from it. Bridges are numbered along the chain shown (N, C = ends). [ ]: non-standard residue; d: D form. The star is where a group is joined. Staurosporine = CO[C@@H]1[C@H](N(C)*)C[C@H]2O[C@]1(C)n1c3ccccc3c3c4c(c5c6ccccc6n2c5c31)C(=O)NC4; Suc = O=C(CCC(=O)[*:2])[*:1]; Dap = NC[C@H](N)C(=O)O; βAla = NCCC(=O)O"}
{"compound": "CO[C@@H]1[C@H](N(C)C(=O)CCC(=O)NCCC(=O)NCCC(=O)NCCC(N)=O)C[C@H]2O[C@]1(C)n1c3ccccc3c3c4c(c5c6ccccc6n2c5c31)C(=O)NC4", "values": [{"measurement": "Selectivity ratio", "setting": "[1]", "result": 6}, {"measurement": "Activity", "setting": "[2]", "result": 95, "unit": "%"}, {"measurement": "Activity", "setting": "[3]", "result": 75, "unit": "%"}]}
{"compound": "CO[C@@H]1[C@H](N(C)C(=O)CCC(=O)NCCC(=O)NCCC(=O)NCCC(=O)NCCC(=O)NCCC(=O)NCCC(=O)NCCC(=O)N[C@H]2CSSC[C@@H](C(=O)NCC(N)=O)NC(=O)CNC(=O)[C@H](Cc3ccccc3)NC(=O)[C@H](C(C)C)NC(=O)[C@H](CCCNC(=N)N)NC(=O)[C@H](Cc3ccccc3)NC(=O)[C@H](C(C)C)NC2=O)C[C@H]2O[C@]1(C)n1c3ccccc3c3c4c(c5c6ccccc6n2c5c31)C(=O)NC4", "note": "({Staurosporine-Suc-βAla-βAla-βAla-βAla-βAla-βAla-βAla}-CVFRVFGCG-NH2; disulfide 1-8)", "values": [{"measurement": "Activity", "setting": "[4]", "result": 94, "unit": "%"}, {"measurement": "Activity", "setting": "[5]", "result": 100, "unit": "%"}, {"measurement": "Activity", "setting": "[6]", "result": 60, "unit": "%"}, {"measurement": "Activity", "setting": "[7]", "result": 100, "unit": "%"}]}
{"compound": "CO[C@@H]1[C@H](N(C)C(=O)CCC(=O)NCCC(=O)NCCC(=O)NCCC(=O)NCCC(=O)NCCC(=O)NCCC(=O)NCCC(=O)N[C@H]2CNC(=O)C[C@@H](C(N)=O)NC(=O)CNC(=O)[C@H](Cc3ccccc3)NC(=O)[C@H](C(C)C)NC(=O)[C@H](CCCNC(=N)N)NC(=O)[C@H](Cc3ccccc3)NC(=O)[C@H](C(C)C)NC2=O)C[C@H]2O[C@]1(C)n1c3ccccc3c3c4c(c5c6ccccc6n2c5c31)C(=O)NC4", "note": "({Staurosporine-Suc-βAla-βAla-βAla-βAla-βAla-βAla-βAla}-[Dap]VFRVFGD-NH2; lactam 1-8)", "values": [{"measurement": "Activity", "setting": "[8]", "result": 99, "unit": "%"}, {"measurement": "Activity", "setting": "[9]", "result": 100, "unit": "%"}, {"measurement": "Activity", "setting": "[10]", "result": 86, "unit": "%"}]}
